How the values were obtained:
Assay type in all cases: cell-based
[1] = target: T1, Kir3.1/Kir3.4 (Homo sapiens) (UniProt P48549+P48544); experiment: Inhibition of GIRK-1/4 channel (unknown origin) expressed in HEK293 cells at 1 uM by automated patch clamp method relative to control
In short: (§1)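 HEK-293 cells stably expressing GIRK1/4 (Kir3.1/3.4) K+ channels; whole-cell currents recorded by automated patch clamp. Compounds screened at 1 and 10 μM, two or three cells per condition. Current values corrected using the current measured in K+-free external solution as baseline. Inhibition expressed as % of GIRK current; mean ± SEM, n = 2–3.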

[2] = target: T1, Kir3.1/Kir3.4 (Homo sapiens); experiment: Inhibition of GIRK-1/4 channel (unknown origin) expressed in HEK293 cells at 10 uM by automated patch clamp method relative to control; in short: as §1
[3] = target: T1, Kir3.1/Kir3.4 (Homo sapiens); experiment: (§2) Inhibition of GIRK-1/4 channel (unknown origin) expressed in HEK293 cells by automated patch clamp method
In short: (§3)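 Whole-cell currents by automated patch clamp in HEK-293 cells stably expressing GIRK1/4 (Kir3.1/3.4). Screening at 1 and 10 μM on two or three cells. Concentration-response at four concentrations (0.3, 1, 3, 10 μM) on five or six cells, used for IC50. Currents corrected to the K+-free external solution as baseline. Means ± SEM.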

[4] = target: T2, Kir3.1/Kir3.4 (Homo sapiens, UniProt P48544+P48549); experiment: as §2; in short: as §3
T2 sequence (P48549 whole entry): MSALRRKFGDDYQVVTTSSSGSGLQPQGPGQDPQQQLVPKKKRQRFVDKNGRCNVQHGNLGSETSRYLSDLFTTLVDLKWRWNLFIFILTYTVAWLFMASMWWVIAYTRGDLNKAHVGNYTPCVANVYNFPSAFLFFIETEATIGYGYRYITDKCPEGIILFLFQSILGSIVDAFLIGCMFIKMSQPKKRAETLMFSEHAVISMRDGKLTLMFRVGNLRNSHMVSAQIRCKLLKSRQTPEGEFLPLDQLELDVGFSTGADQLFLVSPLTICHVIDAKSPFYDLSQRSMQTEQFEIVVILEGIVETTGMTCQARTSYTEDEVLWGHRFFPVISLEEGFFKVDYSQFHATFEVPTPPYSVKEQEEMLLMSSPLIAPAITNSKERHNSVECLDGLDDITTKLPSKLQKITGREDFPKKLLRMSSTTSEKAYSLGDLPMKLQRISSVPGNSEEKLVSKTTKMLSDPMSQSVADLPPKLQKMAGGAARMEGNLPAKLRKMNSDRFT
T2 sequence (P48544 whole entry): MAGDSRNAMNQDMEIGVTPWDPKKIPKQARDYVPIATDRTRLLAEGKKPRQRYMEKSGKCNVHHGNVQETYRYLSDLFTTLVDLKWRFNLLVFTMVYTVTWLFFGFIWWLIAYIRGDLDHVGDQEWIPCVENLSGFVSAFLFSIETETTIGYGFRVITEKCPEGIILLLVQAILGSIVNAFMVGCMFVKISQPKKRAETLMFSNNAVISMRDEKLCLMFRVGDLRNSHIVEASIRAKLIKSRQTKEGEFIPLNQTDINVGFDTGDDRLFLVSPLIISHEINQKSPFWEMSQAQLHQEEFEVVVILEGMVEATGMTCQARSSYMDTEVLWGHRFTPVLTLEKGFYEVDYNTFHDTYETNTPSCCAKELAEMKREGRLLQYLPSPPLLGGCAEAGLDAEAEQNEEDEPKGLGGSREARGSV

[5] = target: T3, hERG (KCNH2) (Homo sapiens, UniProt Q12809); experiment: Inhibition of human ERG expressed in HEK293 cells at 1 uM by automated patch clamp method relative to control; details: HEK293 cells that express hERG
In short: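 Automated whole-cell patch clamp in HEK-293 cells stably transfected with hERG (Kv11.1) cDNA. Increasing concentrations (1 and 10 μM) applied, two cells each. Current amplitude inhibition expressed as %, means ± SEM. 10 μM amitriptyline used as reference blocker.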

[6] = target: T3, hERG (KCNH2); experiment: Inhibition of human ERG expressed in HEK293 cells at 10 uM by automated patch clamp method relative to control; details: HEK293 cells that express hERG

T3 sequence (Q12809 whole entry): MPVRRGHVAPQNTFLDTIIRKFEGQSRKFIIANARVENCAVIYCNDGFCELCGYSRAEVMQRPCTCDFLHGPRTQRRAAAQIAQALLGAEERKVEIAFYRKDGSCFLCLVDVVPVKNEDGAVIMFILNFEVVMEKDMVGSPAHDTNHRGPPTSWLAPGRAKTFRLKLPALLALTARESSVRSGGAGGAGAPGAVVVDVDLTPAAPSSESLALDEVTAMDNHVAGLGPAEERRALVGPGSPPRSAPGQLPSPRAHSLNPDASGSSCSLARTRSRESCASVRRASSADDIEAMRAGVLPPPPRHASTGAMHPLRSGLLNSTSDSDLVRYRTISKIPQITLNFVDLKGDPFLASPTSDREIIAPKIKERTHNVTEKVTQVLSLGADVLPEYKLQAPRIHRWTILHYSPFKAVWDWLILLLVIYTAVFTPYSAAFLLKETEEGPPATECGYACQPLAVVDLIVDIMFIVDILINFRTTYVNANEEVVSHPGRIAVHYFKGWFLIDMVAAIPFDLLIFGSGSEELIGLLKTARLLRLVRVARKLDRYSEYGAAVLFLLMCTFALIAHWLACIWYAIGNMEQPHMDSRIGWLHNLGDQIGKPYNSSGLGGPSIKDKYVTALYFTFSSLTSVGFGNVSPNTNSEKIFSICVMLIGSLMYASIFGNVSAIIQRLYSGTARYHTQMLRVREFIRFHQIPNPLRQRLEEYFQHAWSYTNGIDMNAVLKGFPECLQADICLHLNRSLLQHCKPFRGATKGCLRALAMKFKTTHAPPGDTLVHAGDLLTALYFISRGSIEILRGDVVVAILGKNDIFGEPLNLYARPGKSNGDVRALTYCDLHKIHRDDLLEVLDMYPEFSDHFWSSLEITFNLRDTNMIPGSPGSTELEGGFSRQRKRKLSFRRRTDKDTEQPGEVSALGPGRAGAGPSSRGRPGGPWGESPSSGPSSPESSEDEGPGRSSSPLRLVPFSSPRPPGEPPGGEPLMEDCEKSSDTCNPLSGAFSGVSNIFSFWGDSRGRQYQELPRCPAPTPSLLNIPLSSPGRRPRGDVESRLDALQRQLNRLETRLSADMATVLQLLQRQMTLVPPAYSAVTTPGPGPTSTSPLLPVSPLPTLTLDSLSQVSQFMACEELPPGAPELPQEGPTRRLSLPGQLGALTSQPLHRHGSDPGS

inhibition [1] [%] | inhibition [2] [%] | Structure (SMILES) | inhibition [3] | IC50 [4] [nM] | inhibition at 1 µM [5] [%] | inhibition at 10 µM [6] [%]
17.7 | 28.6 | CC(=O)OCC(=O)O[C@@H]1[C@H]2[C@@H](OC(=O)c3ccccc3)[C@@H](C)C[C@]2(O)[C@@H](OC(C)=O)[C@]2(C)C[C@@]1(OC(C)=O)C[C@H]1C(=O)C(C)(C)C[C@@H]12 |  |  |  | 
22.2 | 23.7 | C=C1CC[C@@H](OC(=O)/C=C/c2ccccc2)C(C)(C)/C=C/[C@H](C)C(=O)[C@@]2(O)C[C@H](C)[C@H](OC(=O)/C=C/c3ccccc3)[C@@H]2[C@H]1OC(C)=O |  |  |  | 
16.4 | 45.1 | C/C=C(/C)C(=O)OCC1(C)[C@H]2[C@@H]3C=C(COC(C)=O)[C@@H](O)[C@]4(O)[C@@H](OC(=O)/C(C)=C\C)C(C)=C[C@]4(C3=O)[C@H](C)C[C@H]21 (stereo partly specified) |  |  |  | 
15.3 | 60.8 | C/C=C(\C)C(=O)O[C@H]1[C@@H](C)/C=C/C(C)(C)[C@H](OC(C)=O)[C@@H](OC(C)=O)[C@@H](O)/C(C)=C/[C@H]2[C@@H](OC(=O)c3ccccc3)[C@@H](C)C[C@@]21O |  |  |  | 
15.7 | 25.7 | CC(=O)O[C@H]1[C@@H](C)/C=C/C(C)(C)[C@H](O)[C@@H](O)[C@@H](O)/C(C)=C/[C@H]2[C@@H](OC(=O)c3ccccc3)[C@@H](C)C[C@@]21O |  |  |  | 
16.8 | 66.6 | CC(=O)O[C@@H]1[C@@H](OC(C)=O)C(C)(C)/C=C/[C@H](C)[C@H](OC(C)=O)[C@@]2(O)C[C@H](C)[C@H](OC(=O)c3ccccc3)[C@@H]2/C=C(\C)[C@@H]1O |  |  |  | 
60.6 to 94.2 |  | CCCNCC(O)COc1ccccc1C(=O)CCc1ccccc1 (stereo unspecified) |  |  |  | 
31.1 | 78.7 | CC(=O)O[C@@H]1C[C@@H](OC(C)=O)C(C)(C)/C=C/[C@H](C)[C@H](OC(C)=O)[C@@]2(O)C[C@H](C)[C@H](OC(=O)c3ccccc3)[C@@H]2/C=C/1C [EUPHORNIN] | Dose-dependent effect | 2630 | 3.3 | 19
23.5 | 35.7 | C/C=C(\C)C(=O)O[C@H]1/C(C)=C/[C@H]2[C@@H](OC(=O)c3ccccc3)[C@@H](C)C[C@]2(O)[C@@H](OC(=O)/C(C)=C/C)[C@@H](C)/C=C/C(C)(C)[C@H](OC(C)=O)[C@H]1OC(C)=O |  |  |  | 
11.2 | 23.5 | CC(=O)O[C@H]1/C(C)=C/[C@H]2[C@@H](OC(=O)c3ccccc3)[C@@H](C)C[C@]2(O)[C@@H](OC(C)=O)[C@@H](C)/C=C/C(C)(C)[C@H](O)[C@H]1O |  |  |  | 
16 | 26.8 | CC(=O)O[C@@H]1[C@@H](O)[C@@H](OC(C)=O)/C(C)=C/[C@H]2[C@@H](OC(=O)c3ccccc3)[C@@H](C)C[C@]2(O)[C@@H](OC(C)=O)[C@@H](C)/C=C/C1(C)C |  |  |  | 
33.8 | 83.4 | CC(=O)O[C@@H]1[C@@H](OC(C)=O)C(C)(C)/C=C/[C@H](C)[C@H](OC(C)=O)[C@@]2(O)C[C@H](C)[C@H](OC(=O)c3ccccc3)[C@@H]2/C=C(\C)[C@@H]1OC(C)=O | Dose-dependent effect | 1690 | 13.2 | 24

Structure (SMILES) | inhibition [1] [%] | inhibition [2] [%] | inhibition [3] | IC50 [4] [nM] | inhibition at 1 µM [5] [%] | inhibition at 10 µM [6] [%]
C/C=C(\C)C(=O)O[C@H]1/C(C)=C/[C@H]2[C@@H](OC(=O)c3ccccc3)[C@@H](C)C[C@]2(O)[C@@H](OC(C)=O)[C@@H](C)/C=C/C(C)(C)[C@H](OC(C)=O)[C@H]1OC(C)=O | 38.5 | 85 | Dose-dependent effect | 1600 | 6.5 | 24.4
CC(=O)O[C@@H]1[C@@H](OC(C)=O)C(C)(C)/C=C/[C@H](C)[C@H](O)[C@@]2(OC(C)=O)C[C@H](C)[C@H](OC(=O)c3ccccc3)[C@@H]2/C=C(\C)[C@@H]1OC(C)=O | 27.2 | 66 | Dose-dependent effect | 3400 | 11.2 | 22.7
C/C=C(\C)C(=O)O[C@@H]1C[C@@H](OC(C)=O)C(C)(C)/C=C/[C@H](C)[C@H](OC(C)=O)[C@@]2(O)C[C@H](C)[C@H](OC(=O)c3ccccc3)[C@@H]2/C=C/1C | 35.5 | 88.7 | Dose-dependent effect | 1310 | 10.8 | 24.9
C/C=C(/C)C(=O)O[C@H]1C(C)=C[C@@]23C(=O)[C@@H](C=C(C)[C@@H](O)[C@]12O)[C@H]1[C@@H](C[C@H]3C)C1(C)C | 23.8 | 52.3 | Dose-dependent effect | 12100 | 1.8 | 7.9
C/C=C(/C)C(=O)OCC1(C)[C@H]2[C@@H]3C=C(C)[C@@H](O)[C@]4(O)[C@@H](OC(=O)/C(C)=C\C)C(C)=C[C@]4(C3=O)[C@H](C)C[C@H]21 (stereo partly specified) | 43.9 | 80.4 | Dose-dependent effect | 1450 | 11.2 | 55.4

Source: ChEMBL document CHEMBL4266051, “Diterpenoids from Euphorbia dulcis with Potassium Ion Channel Inhibitory Activity with Selective G Protein-Activated Inwardly Rectifying Ion Channel (GIRK) Blocking Effect” (J Nat Prod, 2018)
